Laboratory results as given in ChEMBL document CHEMBL1152807 (J Med Chem, 2009).
Active and inactive are the calls of the source. The calls are words filed in the database; no cut-off is given here.

Columns and labels:
Phosphodiesterase 4 = Phosphodiesterase 4 (Homo sapiens, UniProt P27815+Q08499+Q07343+Q08493); experiment: Inhibition of human PDE4; type: protein assay
Outline: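 PDE4 enzyme was isolated from U937 cells, following a previously reported method.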

PBMC = experiment: Inhibition of TNFalpha production in LPS-stimulated human PBMC preincubated before LPS challenge measured after 4 hrs by enzyme immunoassay; type: functional, cell-based
Blood = experiment: Inhibition of TNFalpha production in LPS-stimulated human whole blood preincubated before LPS challenge measured after 4 hrs by enzyme immunoassay; type: functional, tissue-based
[1] = Ratio of IC50 for TNFalpha production in LPS-stimulated human whole blood to IC50 for TNFalpha production in LPS-stimulated human PBMC; type: functional
Cytochrome P450 3A4 = Cytochrome P450 3A4 (Homo sapiens, UniProt P08684); experiment: Inhibition of CYP3A4; type: ADME
[2] = Clearance in rat at 5 mg/kg, iv; type: ADME, organism-based; design: dose 5 mg/kg, route intravenous; conditions: in vivo
Outline: (§1)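 Pharmacokinetics were determined in female rats after oral and intravenous administration.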

Rattus norvegicus [3] = experiment: Antiinflammatory activity in po dosed rat assessed as inhibition of LPS-induced TNFalpha production; type: functional
Outline: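 Rat in vivo model: rats were dosed orally and TNF-α production was induced with LPS. Inhibition of TNF-α production was measured and an ED50 was determined.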

[4] = Half life in rat at 10 mg/kg, po; type: ADME, organism-based; design: dose 10 mg/kg, route oral; conditions: in vivo; outline: as §1
Rattus norvegicus [5] = experiment: Antiinflammatory activity in rat assessed as inhibition of LPS-induced TNFalpha production at 0.01 mg/kg, po; type: functional, organism-based; design: dose 0.01 mg/kg
Cytochrome P450 1A2 = target: T1, Cytochrome P450 1A2 (Homo sapiens, UniProt P05177); experiment: Inhibition of CYP1A2; type: ADME
T1 sequence (P05177 whole entry): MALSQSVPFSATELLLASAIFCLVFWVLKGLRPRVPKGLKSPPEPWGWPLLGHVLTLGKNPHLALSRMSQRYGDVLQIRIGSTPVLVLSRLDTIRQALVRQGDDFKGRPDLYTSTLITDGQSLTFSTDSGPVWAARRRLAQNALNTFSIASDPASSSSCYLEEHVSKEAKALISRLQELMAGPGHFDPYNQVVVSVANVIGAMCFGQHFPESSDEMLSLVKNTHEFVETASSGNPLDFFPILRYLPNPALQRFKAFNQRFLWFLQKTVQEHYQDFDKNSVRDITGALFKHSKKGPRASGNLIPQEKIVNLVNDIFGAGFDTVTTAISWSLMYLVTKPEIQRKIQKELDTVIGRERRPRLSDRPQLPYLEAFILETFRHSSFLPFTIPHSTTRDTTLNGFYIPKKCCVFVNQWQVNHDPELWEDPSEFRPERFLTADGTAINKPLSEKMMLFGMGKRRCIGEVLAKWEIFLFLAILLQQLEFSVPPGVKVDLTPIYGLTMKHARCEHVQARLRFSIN

Cytochrome P450 2C19 = Cytochrome P450 2C19 (Homo sapiens, UniProt P33261); experiment: Inhibition of CYP2C19; type: ADME
Rattus norvegicus [6] = experiment: Antiinflammatory activity in po dosed rat assessed as inhibition of LPS-induced neutrophilia in bronchoalveolar lavage fluid; type: functional; conditions: Lung
Outline: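 Rat in vivo model: rats were dosed orally and neutrophilia was induced with LPS. Neutrophils were counted in bronchoalveolar lavage fluid and an ED50 for inhibition was determined.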

[7] = Cmax in rat at 5 mg/kg, iv; type: ADME, organism-based; design: dose 5 mg/kg, route intravenous; conditions: in vivo; outline: as §1
[8] = AUC in rat at 10 mg/kg, po; type: ADME, organism-based; design: dose 10 mg/kg, route oral; conditions: plasma; outline: as §1
[9] = Volume of distribution at steady state in rat at 5 mg/kg, iv; type: ADME, organism-based; design: dose 5 mg/kg, route intravenous; conditions: in vivo, read-out: Vdss; outline: as §1
[10] = Oral bioavailability in rat at 10 mg/kg; type: ADME, organism-based; conditions: in vivo; outline: as §1
[11] = Metabolic stability in human microsomes assessed as half life; type: ADME, Microsome
[12] = Half life in rat at 5 mg/kg, iv; type: ADME, organism-based; design: dose 5 mg/kg, route intravenous; conditions: in vivo; outline: as §1
Cytochrome P450 2D6 = Cytochrome P450 2D6 (Homo sapiens, UniProt P10635); experiment: Inhibition of CYP2D6; type: ADME
[13] = Cmax in rat at 10 mg/kg, po; type: ADME, organism-based; design: dose 10 mg/kg, route oral; conditions: in vivo; outline: as §1
[14] = AUC in rat at 5 mg/kg, iv; type: ADME, organism-based; design: dose 5 mg/kg, route intravenous; conditions: plasma; outline: as §1
[15] = Protein binding in human plasma; type: ADME, cell-free; conditions: read-out: PPB (converted)
Cytochrome P450 2C9 = Cytochrome P450 2C9 (Homo sapiens, UniProt P11712); experiment: Inhibition of CYP2C9; type: ADME
Rattus norvegicus [16] = experiment: Antiinflammatory activity in po dosed BN rat late airway inflammatory model assessed as inhibition of ovalbumin-induced cell infiltration in bronchoalveolar lavage fluid measured 48 hrs after ovalbumin challenge; type: functional; conditions: Lung

Chain of Cytochrome P450 2C19 (P33261 whole entry): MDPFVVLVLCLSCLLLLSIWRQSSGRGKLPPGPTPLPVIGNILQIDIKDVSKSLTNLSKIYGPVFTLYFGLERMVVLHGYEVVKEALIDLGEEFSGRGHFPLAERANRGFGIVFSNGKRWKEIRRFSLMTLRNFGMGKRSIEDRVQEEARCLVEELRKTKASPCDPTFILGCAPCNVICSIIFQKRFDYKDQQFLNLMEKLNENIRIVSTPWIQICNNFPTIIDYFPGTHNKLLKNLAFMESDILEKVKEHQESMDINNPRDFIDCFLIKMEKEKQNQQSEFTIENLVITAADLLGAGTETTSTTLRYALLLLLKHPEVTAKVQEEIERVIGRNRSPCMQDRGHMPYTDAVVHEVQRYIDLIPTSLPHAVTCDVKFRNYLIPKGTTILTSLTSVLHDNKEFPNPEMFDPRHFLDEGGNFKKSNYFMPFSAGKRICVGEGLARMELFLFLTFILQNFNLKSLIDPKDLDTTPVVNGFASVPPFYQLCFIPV
Chain of Cytochrome P450 3A4 (P08684 whole entry): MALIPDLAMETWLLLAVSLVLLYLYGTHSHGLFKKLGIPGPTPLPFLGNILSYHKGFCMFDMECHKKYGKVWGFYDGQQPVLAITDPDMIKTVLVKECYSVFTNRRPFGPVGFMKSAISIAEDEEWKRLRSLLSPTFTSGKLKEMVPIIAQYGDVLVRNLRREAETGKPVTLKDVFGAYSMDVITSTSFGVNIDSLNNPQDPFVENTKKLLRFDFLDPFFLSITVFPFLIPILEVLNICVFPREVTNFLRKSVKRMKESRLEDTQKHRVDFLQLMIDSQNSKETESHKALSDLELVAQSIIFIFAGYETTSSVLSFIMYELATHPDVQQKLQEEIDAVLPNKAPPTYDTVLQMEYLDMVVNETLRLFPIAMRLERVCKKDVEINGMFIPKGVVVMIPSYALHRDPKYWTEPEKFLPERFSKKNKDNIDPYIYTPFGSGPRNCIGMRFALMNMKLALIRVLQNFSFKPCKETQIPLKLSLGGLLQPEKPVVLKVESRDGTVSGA
Chain of Cytochrome P450 2D6 (P10635 whole entry): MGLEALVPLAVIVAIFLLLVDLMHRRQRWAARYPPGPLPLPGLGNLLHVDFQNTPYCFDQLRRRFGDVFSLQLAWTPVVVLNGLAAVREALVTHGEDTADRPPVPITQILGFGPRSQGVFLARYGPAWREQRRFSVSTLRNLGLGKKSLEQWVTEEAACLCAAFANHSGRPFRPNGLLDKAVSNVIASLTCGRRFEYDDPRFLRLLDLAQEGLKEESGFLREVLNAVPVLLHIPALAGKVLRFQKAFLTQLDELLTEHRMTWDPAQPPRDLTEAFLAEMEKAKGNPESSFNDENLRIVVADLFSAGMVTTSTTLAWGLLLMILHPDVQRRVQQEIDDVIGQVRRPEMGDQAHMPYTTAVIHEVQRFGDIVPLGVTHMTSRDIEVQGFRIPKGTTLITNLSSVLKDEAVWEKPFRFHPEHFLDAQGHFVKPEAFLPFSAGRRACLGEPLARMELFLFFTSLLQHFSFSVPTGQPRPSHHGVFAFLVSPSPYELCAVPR
Chain of Cytochrome P450 2C9 (P11712 whole entry): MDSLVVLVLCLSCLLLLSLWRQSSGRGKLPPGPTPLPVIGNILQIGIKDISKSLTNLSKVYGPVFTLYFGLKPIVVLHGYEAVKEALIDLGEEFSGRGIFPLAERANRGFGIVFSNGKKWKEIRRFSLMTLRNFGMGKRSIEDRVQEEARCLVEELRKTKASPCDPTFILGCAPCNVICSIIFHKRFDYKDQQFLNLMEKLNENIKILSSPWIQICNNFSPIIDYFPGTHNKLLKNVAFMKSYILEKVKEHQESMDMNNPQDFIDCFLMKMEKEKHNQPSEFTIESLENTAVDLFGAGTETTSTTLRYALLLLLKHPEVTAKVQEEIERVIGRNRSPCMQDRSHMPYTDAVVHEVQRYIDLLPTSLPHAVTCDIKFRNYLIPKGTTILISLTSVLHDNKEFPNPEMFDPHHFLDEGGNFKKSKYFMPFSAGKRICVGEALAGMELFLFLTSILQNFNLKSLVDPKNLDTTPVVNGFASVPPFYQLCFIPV

Compound	IC50 (Phosphodiesterase 4)	IC50 (Blood)	IC50 (PBMC)	other results
COc1ccc(C(CC#N)N2C(=O)c3ccccc3C2=O)cc1OC1CCCC1 (stereo unspecified)	340 nM			
COc1ccc(C(CS(C)(=O)=O)N2C(=O)c3ccccc3C2=O)cc1OC1CCCC1 (stereo unspecified)	260 nM		1500 nM	
CCOc1cc(C(CC(N)=O)N2C(=O)c3ccccc3C2=O)ccc1OC (stereo unspecified)	1900 nM	10500 nM		
CCOc1cc(C(CS(C)(=O)=O)N2C(=O)c3ccccc3C2=O)ccc1OC (stereo unspecified)	220 nM	2500 nM	1300 nM	
COC(=O)CC(c1ccc(OC)c(OC2CCCC2)c1)N1C(=O)c2ccccc2C1=O (stereo unspecified)	1600 nM		1700 nM	
COc1ccc(C(CC(=O)O)N2C(=O)c3ccccc3C2=O)cc1OC1CCCC1 (stereo unspecified)	340 nM		36000 nM	
CCOc1cc([C@H](CS(C)(=O)=O)N2C(=O)c3cccc(NC(C)=O)c3C2=O)ccc1OC			370 nM	
CCOc1cc(C(CS(C)(=O)=O)N2C(=O)c3cccc(N(C)C)c3C2=O)ccc1OC (racemic)	120 nM	1400 nM	220 nM	Ratio IC50 [1]: 6
CCOc1cc(C(CC(=O)O)N2C(=O)c3ccccc3C2=O)ccc1OC (stereo unspecified)	1300 nM		35000 nM	
CCOc1cc(C(CS(C)(=O)=O)N2C(=O)c3cccc(OC)c3C2=O)ccc1OC (racemic)	690 nM		340 nM	
O=C(Nc1c(Cl)cncc1Cl)c1ccc(OC(F)F)c(OCC2CC2)c1 [ROFLUMILAST]			0.02 nM	ED50 (Rattus norvegicus [16]): 0.9 mg/kg

Further lines, with some results ahead:

IC50 (Phosphodiesterase 4)	IC50 (Blood)	Compound	IC50 (PBMC)	other results
130 nM	1600 nM	CCOc1cc(C(CC#N)N2C(=O)c3cccc(NC(C)=O)c3C2=O)ccc1OC (racemic)	440 nM	
220 nM	4000 nM	CCOc1cc(C(CC(=O)OC)N2C(=O)c3ccccc3C2=O)ccc1OC (stereo unspecified)		
710 nM		CCOc1cc([C@@H](CC(N)=O)N2C(=O)c3cccc(NC(C)=O)c3C2=O)ccc1OC	3000 nM	
68 nM	2400 nM	CCOc1cc(C(CS(C)(=O)=O)N2C(=O)c3cccc(C)c3C2=O)ccc1OC (racemic)	270 nM	Ratio IC50 [1]: 9
	440 nM	CCOc1cc(C(CS(C)(=O)=O)N2C(=O)c3cccc(NC(C)=O)c3C2=O)ccc1OC (racemic)	190 nM	
40 nM	490 nM	CCOc1cc(C(CC#N)N2C(=O)c3ccccc3C2=O)ccc1OC (stereo unspecified)	240 nM	
120 nM	2200 nM	CCOc1cc(C(CS(C)(=O)=O)N2C(=O)c3cccc(N)c3C2=O)ccc1OC (racemic)	370 nM	Ratio IC50 [1]: 6
	110 nM	CCOc1cc([C@@H](CS(C)(=O)=O)N2C(=O)c3cccc(NC(C)=O)c3C2=O)ccc1OC	77 nM	IC50 (Cytochrome P450 3A4): > 10000 nM; clearance [2]: 8.33 mL/min/kg; ED50 (Rattus norvegicus [3]): 0.03 mg/kg; half-life [4]: 5 h; Activity (Rattus norvegicus [5]): Active; IC50 (Cytochrome P450 1A2): > 10000 nM; IC50 (Cytochrome P450 2C19): > 10000 nM; ED50 (Rattus norvegicus [6]): 0.3 mg/kg; Cmax [7]: 6600 ng/mL; AUC [8]: 14000 ng·h/mL; Vd [9]: 2 L/kg; bioavailability [10]: 64%; half-life [11]: > 1 h; half-life [12]: 3 h; IC50 (Cytochrome P450 2D6): > 10000 nM; Cmax [13]: 1100 ng/mL; AUC [14]: 11000 ng·h/mL; fraction unbound [15]: 0.1; IC50 (Cytochrome P450 2C9): > 10000 nM
820 nM		CCOc1cc(C(CS(C)(=O)=O)N2C(=O)c3cccc(O)c3C2=O)ccc1OC (racemic)	1470 nM	
